Assay results reported in ChEMBL document CHEMBL5370602, “Structure-Based Design of a Lead Compound Derived from Natural Schweinfurthins with Antitumor Properties That Target Oxysterol-Binding Protein” (J Med Chem, 2023).

What was measured:
[1] = Antitumor activity in high alert medicated patient derived human GBM1 cells xenografted in immunodeficient nude mouse model assessed as T/C ratio at 50 mg/kg,ip QD and measured after 9 to 11 days; format: functional; conditions: time 9-11 day
Procedure, shortened: (§1)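 Female athymic nude mice bearing subcutaneous GBM1-HAM PDX fragments (20 mm³); treatment began day 11 post-implant at tumour volumes 75-196 mm³, 10 per group. Compound i.p. daily in cyclodextrin vehicle (17 days alone, 27 days in combination); temozolomide 42 mg/kg p.o. daily for 5 days in PBS/glucose/Tween 80. Calliper volumes three times weekly; body weight and clinical signs monitored.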

[2] = Metabolic stability in mouse plasma assessed as compound remaining at 5 uM and measured after 120 mins by UPLC-MS/MS analysis; format: ADME, cell-free; conditions: read-out: Stability
Procedure, shortened: (§2)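 Male mouse plasma at 37 °C with compound added from a 5 µM solution […]. Sampled at 0, 15, 30, 45, 60 and 120 min, quenched with acetonitrile and read by LC-MS/MS (MRM) in duplicate. Procaine positive control. Remaining % and t1/2 derived from MRM area relative to t = 0.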

[3] = Toxicity in immunodeficient nude mouse model xenografted with high alert medicated patient derived human GBM1 cells assessed as clinical symptoms at 50 mg/kg,ip QD for 27 days cotreatment with Temozolomide at 42 mg/kg,po QD for 5 days; format: organism-based; conditions: in vivo, 648 h, time 27 day; procedure, shortened: as §1
[4] = Toxicity in immunodeficient mouse assessed as clinical symptoms at 100 mg/kg,ip QD for 5 days; format: organism-based; conditions: in vivo, 120 h, time 5 day
U-87 MG [5] = assay: Induction of autophagy in human U-87 MG cells assessed as increase in LC3II expression at 0.05 to 1 uM incubated for 48 hrs by Western blot analysis; format: functional, cell-based; conditions: U-87MG ATCC
Procedure, shortened: (§3)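 U-87 MG cells cultured two days, then exposed 48 h to increasing doses. Lysed in RIPA with protease inhibitors; 5 µg protein run on 4-20% SDS gels and transferred to PVDF. Probed for phospho/total AKT, S6, S6K, P62 and LC3, detected by ECL. Band intensities normalized to β-actin.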

[6] = Antitumor activity in high alert medicated patient derived human GBM1 cells xenografted in immunodeficient nude mouse model assessed as tumor growth inhibition at 50 mg/kg,ip QD and measured after 9 to 11 days; format: functional; procedure, shortened: as §1
[7] = Antitumor activity in high alert medicated patient derived human GBM1 cells xenografted in immunodeficient nude mouse model assessed as change in tumor volume at 50 mg/kg,ip QD cotreatment with Temozolomide at 42 mg/kg,po QD and measured after 11 days relative to control; format: functional; conditions: time 11 day; procedure, shortened: as §1
[8] = Metabolic stability in mouse plasma assessed as half life at 5 uM and measured upto 120 mins by UPLC-MS/MS analysis; format: ADME, cell-free; procedure, shortened: as §2
[9] = Permeability across blood brain barrier in Swiss mouse assessed as brain to plasma ratio of (2R,4aR,9aR)-7-((E)-2-(5-hydroxy-2,2-dimethylchroman-7-yl)vinyl)-1,1,4a-trimethyl-2,3,4,4a,9,9a-hexahydro-1H-xanthene-2,5-diol metabolite at 15 mg/kg, ip and measured after 1.5 hrs by LC-MS/MS analysis; format: ADME, organism-based
Procedure, shortened: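 Nine male Swiss mice given 15 mg/kg prodrug i.p. (4 mg/mL in cyclodextrin vehicle). Blood taken from three mice at each of 0.25, 0.75 and 1.5 h; animals then saline-perfused transcardially under isoflurane. Plasma and brain homogenate (1:1 water) acetonitrile-precipitated and analyzed by LC-MS/MS.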

[10] = target: T1, Oxysterol-binding protein 1 (Homo sapiens, UniProt P22059); assay: Inhibition of human C-terminal 6-His tagged OSBP ORD domain (401 to 807 residues) expressed in baculovirus-infected Sf9 cells assessed as reduction in DHE transfer from liposome (Le mimicking ER) to liposome (Lg mimicking golgi) with compound by FRET assay
T1 sequence (P22059 whole entry): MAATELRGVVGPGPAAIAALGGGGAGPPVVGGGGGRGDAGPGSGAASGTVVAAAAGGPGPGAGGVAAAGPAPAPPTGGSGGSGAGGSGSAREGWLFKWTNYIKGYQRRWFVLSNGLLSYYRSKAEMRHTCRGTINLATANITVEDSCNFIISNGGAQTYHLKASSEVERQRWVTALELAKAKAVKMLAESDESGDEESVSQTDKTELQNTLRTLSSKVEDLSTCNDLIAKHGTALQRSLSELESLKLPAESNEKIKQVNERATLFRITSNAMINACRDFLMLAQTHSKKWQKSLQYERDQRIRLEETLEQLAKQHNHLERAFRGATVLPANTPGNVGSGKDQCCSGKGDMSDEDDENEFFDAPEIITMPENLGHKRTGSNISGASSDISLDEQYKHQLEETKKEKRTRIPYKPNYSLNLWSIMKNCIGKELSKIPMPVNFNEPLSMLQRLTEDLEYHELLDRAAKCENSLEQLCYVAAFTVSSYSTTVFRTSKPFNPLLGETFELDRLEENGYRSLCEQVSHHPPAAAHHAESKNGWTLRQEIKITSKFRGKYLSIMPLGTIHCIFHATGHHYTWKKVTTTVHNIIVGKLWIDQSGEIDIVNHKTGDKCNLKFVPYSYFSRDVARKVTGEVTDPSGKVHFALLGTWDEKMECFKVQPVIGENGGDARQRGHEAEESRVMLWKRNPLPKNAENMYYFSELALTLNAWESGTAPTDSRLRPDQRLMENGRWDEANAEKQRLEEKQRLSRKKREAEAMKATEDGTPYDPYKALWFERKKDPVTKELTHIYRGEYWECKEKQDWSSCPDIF
Procedure, shortened: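 Purified human OSBP ORD (401-807, C-terminal 6×His) from baculovirus-infected Sf9 cells, used in a DHE sterol transfer fluorescence assay. Signal corrected for compound fluorescence. Kinetics fitted linearly or by ΔF = ΔFmax(1 − e^−kt) to give apparent k, which was plotted against compound concentration. Ki from a quadratic (tight binders) or hyperbolic equation, three independent experiments.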

[11] = Antitumor activity in high alert medicated patient derived human GBM1 cells xenografted in immunodeficient nude mouse model assessed as T/C ratio at 20 mg/kg,ip QD cotreatment with Temozolomide at 42 mg/kg,po QD and measured after 11 days; format: functional; conditions: time 11 day; procedure, shortened: as §1
U-87 MG [12] = assay: Induction of autophagy in human U-87 MG cells assessed as decrease in LC3I expression at 0.05 to 1 uM incubated for 48 hrs by Western blot analysis; format: functional, cell-based; conditions: U-87MG ATCC; procedure, shortened: as §3
[13] = Metabolic stability in mouse liver microsomes assessed as intrinsic clearance at 2.5 uM and measured upto 45 mins in presence of NADPH by LC-MS/MS analysis; format: ADME, Microsome; conditions: read-out: CLH
[14] = Antitumor activity in high alert medicated patient derived human GBM1 cells xenografted in immunodeficient nude mouse model assessed as T/C ratio at 50 mg/kg,ip QD cotreatment with Temozolomide at 42 mg/kg,po QD and measured from 9 to 11 days; format: functional; conditions: time 9-11 day; procedure, shortened: as §1
mTORC1 (Homo sapiens) = mTORC1 (Homo sapiens) (UniProt P42345+Q8N122+Q9BVC4); assay: Inhibition of mTORC1 signalling in human U-87 MG cells assessed as decrease in S6 phosphorylation at S240/244 residue at 0.05 to 1 uM incubated for 48 hrs by Western blot analysis; format: cell-based; procedure, shortened: as §3
[15] = Toxicity in immunodeficient mouse assessed as body weight change at 100 mg/kg,ip QD for 5 days; format: organism-based; conditions: in vivo, 120 h, time 5 day

mTORC1 (Homo sapiens), sequence (Q8N122 whole entry, looked up, other chains not shown): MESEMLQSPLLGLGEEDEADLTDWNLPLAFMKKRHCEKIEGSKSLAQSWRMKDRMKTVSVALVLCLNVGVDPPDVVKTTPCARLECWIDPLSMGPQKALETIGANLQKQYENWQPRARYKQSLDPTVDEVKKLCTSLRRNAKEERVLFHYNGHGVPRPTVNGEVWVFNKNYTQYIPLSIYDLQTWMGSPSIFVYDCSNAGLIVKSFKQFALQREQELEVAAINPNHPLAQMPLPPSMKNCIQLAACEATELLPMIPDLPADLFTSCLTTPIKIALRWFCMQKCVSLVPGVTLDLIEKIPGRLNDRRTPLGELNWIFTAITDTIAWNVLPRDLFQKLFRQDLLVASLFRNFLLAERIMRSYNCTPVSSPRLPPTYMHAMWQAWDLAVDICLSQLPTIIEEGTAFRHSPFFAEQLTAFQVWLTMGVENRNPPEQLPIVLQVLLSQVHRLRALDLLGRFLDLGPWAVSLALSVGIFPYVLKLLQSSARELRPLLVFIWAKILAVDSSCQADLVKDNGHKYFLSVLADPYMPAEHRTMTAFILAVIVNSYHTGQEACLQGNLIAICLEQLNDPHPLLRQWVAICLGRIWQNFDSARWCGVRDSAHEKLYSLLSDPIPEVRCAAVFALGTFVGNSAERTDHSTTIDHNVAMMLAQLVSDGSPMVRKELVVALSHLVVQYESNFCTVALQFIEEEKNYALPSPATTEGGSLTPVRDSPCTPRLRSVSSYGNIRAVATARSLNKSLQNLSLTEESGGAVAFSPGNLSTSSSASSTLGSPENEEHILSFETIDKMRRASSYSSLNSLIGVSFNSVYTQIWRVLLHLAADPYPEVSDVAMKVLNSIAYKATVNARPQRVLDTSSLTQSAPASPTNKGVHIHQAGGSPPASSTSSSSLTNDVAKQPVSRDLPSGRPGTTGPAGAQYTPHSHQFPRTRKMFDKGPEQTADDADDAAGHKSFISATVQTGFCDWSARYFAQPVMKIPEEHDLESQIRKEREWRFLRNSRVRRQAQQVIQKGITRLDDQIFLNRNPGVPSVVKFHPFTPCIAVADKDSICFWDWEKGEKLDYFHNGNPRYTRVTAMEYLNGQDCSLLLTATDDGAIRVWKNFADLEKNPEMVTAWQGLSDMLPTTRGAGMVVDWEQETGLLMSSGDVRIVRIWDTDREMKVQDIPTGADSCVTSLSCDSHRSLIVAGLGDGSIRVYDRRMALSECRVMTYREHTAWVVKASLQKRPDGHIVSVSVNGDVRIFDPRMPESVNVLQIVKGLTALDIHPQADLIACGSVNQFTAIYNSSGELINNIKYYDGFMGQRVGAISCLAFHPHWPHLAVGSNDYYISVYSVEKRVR
mTORC1 (Homo sapiens), sequence (Q9BVC4 whole entry, looked up, other chains not shown): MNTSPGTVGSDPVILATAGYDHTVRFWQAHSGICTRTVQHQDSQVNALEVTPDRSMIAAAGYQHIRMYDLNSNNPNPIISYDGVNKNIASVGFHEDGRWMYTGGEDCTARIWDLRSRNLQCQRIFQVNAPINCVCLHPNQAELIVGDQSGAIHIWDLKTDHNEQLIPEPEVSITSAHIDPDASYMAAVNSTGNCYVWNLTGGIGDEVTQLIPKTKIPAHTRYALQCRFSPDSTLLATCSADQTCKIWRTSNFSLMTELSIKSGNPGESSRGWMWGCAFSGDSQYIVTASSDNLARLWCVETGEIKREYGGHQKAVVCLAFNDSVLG

remaining at 2 h, 5 µM [2]: 20.2%
half-life at 5 µM [8]: 51 min
BPR [9]: 1.74
Ki [10]: 1.07 µM
microsomal CLint at 2.5 µM [13]: 120 µL/min/mg
inhibition (mTORC1 (Homo sapiens)): Dose-Dependent Effect
SMILES: CC1(C)CCc2c(O)cc(/C=C/c3cc(O)c4c(c3)C[C@@H]3C(C)(C)[C@H](OC=O)CC[C@@]3(C)O4)cc2O1
T/C [1]: 70.05%
Activity [3]: Non-Toxic
Activity [4]: Non-Toxic
Activity (U-87 MG [5]): Dose-Dependent Effect
TGDI at 50 mg/kg [6]: 1.37%
Activity [7]: 329.18%
T/C [11]: 49.91%
Activity (U-87 MG [12]): Dose-Dependent Effect
T/C [14]: 41.43%
Activity [15]: Non-Toxic
